Bioassay records as filed in PubChem.
Only some compounds are listed: those with a hit (about 2.1% of all), similar ones and a draw of the others.
STAT3 inh: inhibitors of IL-6 induced STAT3 signaling | U3A cells, IL-6 STAT3-luciferase reporter, luminescence; host cell line lacks STAT1 | inhibition, % at 5.5 µM | actives 0.89% (n = 190,000);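 active = inhibition above the mean inhibition across all screened compounds plus 3 SD, cut at about 44% in these data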;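 also: 0% = DMSO only wells and 100% = 100 µM nifuroxazide control wells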
STAT3 act: activators of IL-6 induced STAT3 signaling; activation (% of control), % at 5.6 µM; actives 0.91% (n = 190,000); U3A cells, IL-6 STAT3-luciferase reporter, luminescence; 100% = signal with IL-6 EC80 alone; AID 871;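 active = activation above the screen-wide mean of compound activation plus 3 SD, cut at about 130% in these data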;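 also: 0% = background luminescence of wells with medium and substrate only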
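Material: human U3A cells carrying STAT3-luciferase construct. Measured by: reporter luminescence signal. Timing: compound 1 h, then IL-6 6 h at 37 °C.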
STAT1 blocker: inhibitors of IFN-gamma induced STAT1 signaling; NIH 3T3 STAT1-luciferase reporter, luminescence; inhibition, % at 5.5 µM; actives 0.35% (n = 200,000); AID 920;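 active = inhibition above a set limit, the mean inhibition across all tested compounds plus 3 SD, cut at about 34% in these data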;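 also: 0% = IFN-gamma with DMSO and 100% = IFN-gamma with 300 µM nifuroxazide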
TNF necrop inh: blocks TNF-alpha induced death of Jurkat FADD-/- cells | actives 0.068% (n = 220,000) | activation (protection from cell death), % at 10 µM | AID 463075 | Jurkat FADD-/- TNF necroptosis rescue, ATP luminescence, 24 h; 0 = TNF only, 100 = no-TNF cells;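 active = activation, meaning protection from cell death, of at least 50% relative to plate controls; inactive = activation below 50%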;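 also: necroptosis triggered by 40 ng/mL TNF-alpha added together with compound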
L929 necroptosis: blocks zVAD induced death of L929 cells. AID 1377. L929 zVAD necroptosis rescue, ATP luminescence, 24 h; with zVAD 60 µM. viability rescue, % at 10 µM. actives 0.38% (n = 220,000);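 active = activation, scaled between plate controls, above about 75%, limit read from the data; inactive = activation under that limit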;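 also: 0% = zVAD with DMSO and 100% = DMSO alone without zVAD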
zVAD death conf: confirmed blocker of zVAD induced death in L929 cells; shares compounds with L929 necroptosis; L929 zVAD-induced necroptosis rescue, ATP luminescence, 24 h; activation (protection from necroptosis), % at 10 µM; actives 16% (n = 760); AID 463117;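 active = mean protection from necroptosis of at least 50% over duplicate tests; inactive = mean protection below 50%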;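 also: 0% = cells with zVAD alone and 100% = vehicle cells without zVAD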
Numbers without * were called inactive; · = no result shown.

SMILES	STAT3 inh	STAT3 act	STAT1 blocker	TNF necrop inh	L929 necroptosis	zVAD death conf
CCOc1ccc(/C=C\C(C)=N\O)cc1	13	92	-31	8	99*	31
c1cncc(-c2nc(NCCCn3ccnc3)c3ccccc3n2)c1	10	98	5	1	75*	32
COC(=O)CCc1c(C)[nH]c(C(=O)OCc2ccccc2)c1C	17	88	-3	-1	76*	1
CC(Sc1nnc(Nc2ccccc2)s1)C(=O)Nc1nc(-c2ccccc2)cs1 (centres undefined)	-6	110	-12	0	0	·
COc1cc(/C=N/Nc2nc3ccccc3[nH]c2=O)ccc1O	13	94	-13	-3	78*	15
Cc1cc(C)nc(Nc2n[nH]c(-c3ccc(N)cc3)n2)n1	5	96	-54	2	0	·
CCC(=O)c1ccc(OCc2ccccc2)c(OC)c1	-10	108	-33	0	0	·
COc1ccc(-c2cnc(N)nc2-c2ccc(OC)cc2O)cc1	1	103	6	1	92*	8
COc1ccc(/C=N/Nc2ccccn2)cc1O	·	·	·	60*	90*	64*
Cc1cccc(N=c2oc3cc(O)ccc3cc2C(N)=O)c1	6	99	-33	-4	83*	20
O=P(OC1CCS(=O)(=O)C1)(c1ccccc1)c1ccccc1 (centres undefined)	4	99	-4	0	0	·
COc1ccccc1Nc1nc(-c2ccccc2O)nc2ccccc12	13	92	-6	2	76*	0
O=c1oc2ccccc2n1CSC1=NCCS1	-4	107	20	61*	101*	1
COc1ccc(NC(=O)Nc2ccc(Br)cn2)cc1	3	97	-74	9	79*	10
CCC(=O)n1nc(-c2ccc(OC)cc2)nc1NCc1cccs1	1	102	-8	2	76*	0
CCOc1ncccc1C(=O)NCc1ccccc1F	6	99	-1	0	6	·
N=c1nc(N)nc2n1NC(c1ccc(F)cc1)=CS2	17	88	-25	20	81*	40
NS(=O)(=O)c1ccc(CCNC(=O)CN2CCC(Cc3ccccc3)CC2)cc1	26	84	2	-5	-1	·
O=c1oc2ccccc2nc1/C=C(O)/C=C\c1ccccc1	6	103	-7	10	78*	3
CN(c1ccccc1)c1nc(N)c([N+](=O)[O-])c(NCCO)n1	·	·	·	-1	1	·
O=C(Nc1ccccc1NC(=O)c1csnn1)c1csnn1	4	101	1	-1	2	·
CC(C)(C)c1cc(NCc2ccccn2)n2ncc(-c3ccc(Cl)cc3)c2n1	·	·	·	4	77*	1
CCOc1ccc2[nH]c(C)c(CN3CCCCC3)c(=O)c2c1	7	100	-3	1	0	·
COc1ccc(-n2cnc3cc(NCc4ccccn4)ccc32)cc1	5	99	-19	0	78*	66*
COc1cc(/C=N/Nc2nc3ccccc3[nH]2)cc(OC)c1O	20	81	10	16	87*	3
SMILES	STAT3 inh	STAT3 act	STAT1 blocker	TNF necrop inh	L929 necroptosis	zVAD death conf
CC(C)(C)c1cc(NC(=O)Nc2ccc(Br)cc2Cl)no1	19	90	-18	2	76*	2
S=c1[nH]nc(-c2cc(-c3ccco3)[nH]n2)n1-c1ccccc1	9	96	1	-1	0	·
COc1ccc(Nc2nnc(-c3ccc(O)cc3)c3ccccc23)cc1C(N)=O	14	94	6	-2	82*	7
CC(=O)Nc1cccc(-c2cn3ccc(C)cc3n2)c1	25	80	-33	-5	1	·
CCC(=O)Nc1ccc(C(=O)CSc2nc3ccc(C)cc3[nH]2)cc1	-1	103	-12	3	76*	39
O=C(COc1ccc(/C=N/NC(=O)C(=O)N2CCCCCC2)cc1)Nc1ccccc1Cl	12	88	-1	0	78*	45
O=C(CSc1ccccn1)Nc1cccc2ccccc12	-1	107	-4	-1	0	·
CCOC(=O)c1cc2sc(C)cc2n1CC(=O)Nc1cccc(C)c1C	10	97	-1	1	-2	·
CC(=O)c1c(O)c2ccccc2n(C2CCCCC2)c1=O	-2	114	3	-1	-1	·
CCC(=O)Nc1ccc2c(c1)ncn2-c1ccc(C)cc1	10	96	-71	3	84*	36
O=C(Nc1cnccn1)Nc1ccccc1Cl	25	81	-24	-2	79*	2
Brc1csc(/C=N/Nc2nc3ccccc3s2)c1	-14	114	-101	7	76*	2
COc1ccc2sc(NC(=O)CC(C)C)nc2c1	24	80	-51	4	77*	7
COc1ccc(NC(=O)CSc2nc3c(c(=O)n2-c2ccccc2)SCC3)c(OC)c1	-1	105	-6	3	1	·
CCC(=O)Nc1ccc2c(c1)ncn2-c1ccc(OC)cc1	0	104	-28	3	81*	47
CC1CCCCN1CCNC(=O)c1cc2c(=O)n(C)c3ccccc3c2n1C (centres undefined)	-5	112	-4	7	82*	37
Cc1ccc2nsnc2c1S(=O)(=O)NC1CC1	-4	104	-5	0	0	·
COC(=O)C1=C(C)N(c2ccc(C)c(C)c2)/C(=C/c2ccco2)C1=O	15	93	8	-2	-2	·
CC(C)N1CCN(CC#Cc2ccccc2)CC1CCO (centres undefined)	-2	107	2	1	1	·
Cc1ccc2c(c1)N(C(=O)NC1CCCCC1)C(C)(C)CC2C (centres undefined)	-11	110	-6	16	82*	81*
O=C(Nc1ccc(NC(=S)NC(=O)C(c2ccccc2)c2ccccc2)cc1)c1ccccc1	-1	105	-10	-9	78*	38
COCCn1c(-c2ccc(Cl)cc2)cnc1SCC(=O)NCCc1ccc(OC)c(OC)c1	4	97	16	1	0	·
Cc1cc(C)n(CC(=O)N/N=C/c2ccc(C)o2)n1	-4	106	2	-1	0	·
COc1cccc(C2=Nc3cccc4cccc(c34)N2)c1	-19	118	7	-6	2	·
CC(C)c1ccc(NC(=O)N2CCc3ccccc3C2)cc1	-9	114	-62	4	76*	1
O=C(O)c1ccc(/C=N/Nc2ccc(C(F)(F)F)cn2)cc1	5	102	-59	58*	88*	12
Cc1ccc(C2=N/C(=C\N3CCCCC3)C(=O)O2)cc1	8	100	-45	0	0	·
